The record followed here is ChEMBL document CHEMBL1156302, “Discovery of a synthetic dual inhibitor of HIV and HCV infection based on a tetrabutoxy-calix[4]arene scaffold” (Bioorg Med Chem Lett, 2010).

One experiment has as its system CCRF-CEM. As to the kind of experiment: Cytotoxicity against HCV infected human CEM cells. Format: cell-based.
The test system of a further experiment is Hepatitis C virus. As to the kind of experiment: Antiviral activity against HCV infected in human CEM cells assessed as inhibition of viral replication. Format: functional, organism-based, Hepacivirus hominis. To be noted: CCRF-CEM.
Experiment [1] concerns Human immunodeficiency virus 1. As to the kind of experiment: Antiviral activity against HIV1 infected in human MT2 cells. The following applies: Human immunodeficiency virus 1, MT2. Format: functional, organism-based.
The test system of the next experiment is MT2. As to the kind of experiment: Cytotoxicity against human MT2 cells. Format: cell-based. In short, it runs like this: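 Cell toxicity was measured in MT-2 human T cells bearing HTLV-1 and expressed as ID50.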
Experiment [2] can be described thus: Inhibition of VEGF binding to VEGFR.
A short description of experiment [3]: Inhibition of PDGF binding to PDGFR.
The next experiment has as its system Human alphaherpesvirus 2. As to the kind of experiment: Antiviral activity against HSV2 assessed as inhibition of viral replication. Format: functional, organism-based.
The subject of another experiment is Human alphaherpesvirus 1. As to the kind of experiment: Antiviral activity against HSV1 assessed as inhibition of viral replication. Format: functional, organism-based.
Experiment [4] concerns Human immunodeficiency virus 1. As to the kind of experiment: Antiviral activity against HIV1 infected in human TZM-bl cells. Format: functional, organism-based. In short, it runs like this:
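Host cells were TZM-bl, a HeLa line carrying firefly luciferase driven by an HIV promoter.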

Experiment [5] deals with Human immunodeficiency virus 1. As to the kind of experiment: Antiviral activity against HIV1 infected in human CEMx174 cells. Format: functional, organism-based.
Another experiment has as its system Hepatitis B virus. As to the kind of experiment: Antiviral activity against HBV assessed as inhibition of viral replication. Format: functional, organism-based.

As usually defined, the IC50 is the point on the concentration scale where inhibition reaches its midpoint.

Calls of active or inactive are those of the source. No cut-off for these calls is given here.

As to `O=C(O)c1cc(NC(=O)c2cc3c(OCc4ccccc4)c(c2)Cc2cc(C(=O)Nc4cc(C(=O)O)cc(C(=O)O)c4)cc(c2OCc2ccccc2)Cc2cc(C(=O)Nc4cc(C(=O)O)cc(C(=O)O)c4)cc(c2OCc2ccccc2)Cc2cc(C(=O)Nc4cc(C(=O)O)cc(C(=O)O)c4)cc(c2OCc2ccccc2)C3)cc(C(=O)O)c1`, the half-maximal inhibitory concentration (IC50) in the experiment on CCRF-CEM stood at 0.46 µM; in the experiment on Hepatitis C virus, 1.4 µM; in experiment [1] it was 0.3 µM; with MT2, 18 µM.
The like results for `CCCCOc1c2cc(C(=O)N[C@@H](CCC(=O)O)C(=O)O)cc1Cc1cc(C(=O)N[C@@H](CCC(=O)O)C(=O)O)cc(c1OCCCC)Cc1cc(C(=O)N[C@H](CCC(=O)O)C(=O)O)cc(c1OCCCC)Cc1cc(C(=O)N[C@@H](CCC(=O)O)C(=O)O)cc(c1OCCCC)C2` were, in that order, 100 µM, 4.1 µM, 2.4 µM and over 50 µM.
Consider `CCCCOc1c2cc(C(=O)Nc3cc(C(=O)O)cc(C(=O)NC4CCCCC4)c3)cc1Cc1cc(C(=O)Nc3cc(C(=O)O)cc(C(=O)NC4CCCCC4)c3)cc(c1OCCCC)Cc1cc(C(=O)Nc3cc(C(=O)O)cc(C(=O)NC4CCCCC4)c3)cc(c1OCCCC)Cc1cc(C(=O)Nc3cc(C(=O)O)cc(C(=O)NC4CCCCC4)c3)cc(c1OCCCC)C2`, for which the 50% inhibitory concentration (IC50) in the experiment on CCRF-CEM is over 50 µM; in the experiment on Hepatitis C virus it was 4.1 µM; in experiment [2] it was over 10 µM; in [1] it was over 50 µM; in the experiment with MT2, over 50 µM; in [3] it was 0.29 µM.
Turning to `CCCCOc1c2cc(C(=O)O)cc1Cc1cc(C(=O)O)cc(c1OCCCC)Cc1cc(C(=O)O)cc(c1OCCCC)Cc1cc(C(=O)O)cc(c1OCCCC)C2`, the 50% inhibitory concentration (IC50) in the experiment on Hepatitis C virus is 30.1 µM; in [1], 2.9 µM; in the experiment on MT2, 13 µM.
As to `O=C(O)c1cc2c(OCc3ccccc3)c(c1)Cc1cc(C(=O)O)cc(c1OCc1ccccc1)Cc1cc(C(=O)O)cc(c1OCc1ccccc1)Cc1cc(C(=O)O)cc(c1OCc1ccccc1)C2`, the half-maximal inhibitory concentration (IC50) was 50 µM in the experiment with CCRF-CEM, over 50 µM in the experiment on Hepatitis C virus, 37.1 µM in experiment [1] and over 50 µM in the experiment with MT2.
Turning to `O=C(O)c1cc(NC(=O)c2cc3c(O)c(c2)Cc2cc(C(=O)Nc4cc(C(=O)O)cc(C(=O)O)c4)cc(c2O)Cc2cc(C(=O)Nc4cc(C(=O)O)cc(C(=O)O)c4)cc(c2O)Cc2cc(C(=O)Nc4cc(C(=O)O)cc(C(=O)O)c4)cc(c2O)C3)cc(C(=O)O)c1`, the IC50 is over 50 µM in the experiment with Hepatitis C virus, 6.7 µM in [1] and over 50 µM in the experiment with MT2.
Consider `O=C(O)c1cc2c(O)c(c1)Cc1cc(C(=O)O)cc(c1O)Cc1cc(C(=O)O)cc(c1O)Cc1cc(C(=O)O)cc(c1O)C2`, for which the IC50 (in the experiment with CCRF-CEM; in the experiment on Hepatitis C virus; in experiment [1]; in the experiment on MT2) was over 50 µM in each case.
For the compound `CCCCOc1c2cc(C(=O)Nc3cc(C(=O)O)cc(C(=O)O)c3)cc1Cc1cc(C(=O)Nc3cc(C(=O)O)cc(C(=O)O)c3)cc(c1OCCCC)Cc1cc(C(=O)Nc3cc(C(=O)O)cc(C(=O)O)c3)cc(c1OCCCC)Cc1cc(C(=O)Nc3cc(C(=O)O)cc(C(=O)O)c3)cc(c1OCCCC)C2`, the IC50 is 50 µM in the experiment with CCRF-CEM; 1.8 µM in the experiment with Hepatitis C virus; 4.96 µM in [2]; 0.36 µM in [1]; over 50 µM in the experiment on MT2; 2.62 µM in experiment [3]. The outcome in the experiment on Human alphaherpesvirus 2, with Human alphaherpesvirus 1 and in the experiment with Hepatitis B virus was inactive. In addition, the result in experiment [4] and in [5] was Active.
Consider `CCCCOc1c2cc(C(=O)Nc3cc(C(=O)O)cc(C(=O)OCc4ccccc4)c3)cc1Cc1cc(C(=O)Nc3cc(C(=O)O)cc(C(=O)OCc4ccccc4)c3)cc(c1OCCCC)Cc1cc(C(=O)Nc3cc(C(=O)O)cc(C(=O)OCc4ccccc4)c3)cc(c1OCCCC)Cc1cc(C(=O)Nc3cc(C(=O)O)cc(C(=O)OCc4ccccc4)c3)cc(c1OCCCC)C2`, for which the half-inhibitory concentration (IC50) in the experiment with CCRF-CEM was 12.5 µM; with Hepatitis C virus it was 25.6 µM; in experiment [2], 0.48 µM; in [1], over 50 µM; with MT2, over 50 µM; in experiment [3], 0.19 µM.
For the compound `CCCCOc1c2cc(C(=O)NCCN)cc1Cc1cc(C(=O)NCCN)cc(c1OCCCC)Cc1cc(C(=O)NCCN)cc(c1OCCCC)Cc1cc(C(=O)NCCN)cc(c1OCCCC)C2`, the IC50 in the experiment on CCRF-CEM was under 12.5 µM; in the experiment on Hepatitis C virus it was 5.7 µM; in experiment [1], under 16 µM; in the experiment on MT2 it was 16 µM.
